# Screens from PubChem BioAssay.
# Neddylation inh = inhibitors of human cullin neddylation | P61081+Q13564 | TR-FRET cullin neddylation, biochemical | calls only at 25 µM | actives 0.58% (n = 360,000); in the data active = inhibition above about 36%
# Target sequence (P61081 whole entry, looked up): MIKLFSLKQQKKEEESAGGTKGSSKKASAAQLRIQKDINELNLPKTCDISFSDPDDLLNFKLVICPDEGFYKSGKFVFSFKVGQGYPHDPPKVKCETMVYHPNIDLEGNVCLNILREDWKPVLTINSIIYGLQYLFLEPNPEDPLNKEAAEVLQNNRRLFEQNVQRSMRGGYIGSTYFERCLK
# Target sequence (Q13564 whole entry, looked up): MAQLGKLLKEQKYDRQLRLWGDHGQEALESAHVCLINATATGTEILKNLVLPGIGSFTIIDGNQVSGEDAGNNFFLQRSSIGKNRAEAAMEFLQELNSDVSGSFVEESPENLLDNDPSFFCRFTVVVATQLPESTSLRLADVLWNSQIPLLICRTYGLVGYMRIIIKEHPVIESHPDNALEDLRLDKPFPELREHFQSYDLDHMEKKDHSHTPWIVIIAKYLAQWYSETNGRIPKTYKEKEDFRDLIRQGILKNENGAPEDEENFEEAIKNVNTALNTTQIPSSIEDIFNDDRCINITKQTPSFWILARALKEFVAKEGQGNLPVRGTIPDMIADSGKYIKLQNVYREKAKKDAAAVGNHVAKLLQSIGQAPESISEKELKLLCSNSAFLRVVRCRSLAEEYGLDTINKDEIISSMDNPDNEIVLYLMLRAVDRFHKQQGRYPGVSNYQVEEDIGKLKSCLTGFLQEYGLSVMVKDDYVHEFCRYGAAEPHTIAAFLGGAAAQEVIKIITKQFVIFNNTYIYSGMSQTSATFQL
# PG9 binder = binds the HIV-1 gp120 antibody PG9; TR-FRET gp120-PG9 antibody binding; inhibition, % at 6.7 µM; actives 0.43% (n = 360,000); in the data active = inhibition above about 8.5%
# NR1D1 modulator = Rev-erb alpha (human) modulation. actives 0.79% (n = 370,000). activity, % at 10 µM. Rev-erbα–FITC-DNA binding, fluorescence polarization, 90 min;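 active = activity above about 14%, limit read from the data; passing the limit was not always enough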;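 also: 0% = DMSO wells with 35 nM protein and 100% = DMSO wells with 750 nM protein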
# NR2E3 ag-1 = NR2E3 (human) agonism. inhibition of corepressor binding, % at 4.78 µM. GST-NR2E3/biotin-RetCOR TR-FRET, 1536-well. Q9Y5X4. actives 0.12% (n = 320,000);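 active = percent inhibition above the cutoff of mean plus 3 SD of all tested compounds, set per screening campaign, cut at about 20% in these data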;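 also: 0% = DMSO wells and 100% = biotin wells as full block of FRET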
#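 Test system: GST-NR2E3 and biotin-RetCOR proteins | Quantity: 1.35 nM GST-tagged NR2E3 final | Medium: Tris pH 7.5 | Also added: 7 nM biotin-RetCOR | Dosing: Compound at 4.8 µM, single dose | Timing: 5 h at 4 °C | Detection: Time-resolved FRET | Read-out basis: Percent inhibition | Benchmarks: Biotin wells as high control, 0.6% DMSO wells as low control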
# NR2E3 ag-2 = activates human NR2E3 receptor. Q9Y5X4. CHO-S Gal4-NCOR/VP16-NR2E3 two-hybrid, luciferase. inhibition of corepressor binding, % at 3.98 µM. actives 0.35% (n = 360,000). AID 602229;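 active = inhibition above the mean of all tested compounds plus 3 SD, cut at about 70% in these data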;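 also: 0% = DMSO with NR2E3 transfected cells and 100% = cells lacking NR2E3 construct; higher means lower luciferase signal from less NR2E3 corepressor binding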
# NR2E3 ag conf = confirmation of human NR2E3 agonists. shares compounds with NR2E3 ag-2. CHO-S mammalian two-hybrid NR2E3-NCOR, luciferase luminescence. inhibition, % at 3.98 µM. actives 51% (n = 2,300);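 active = average inhibition above a cutoff equal to the mean inhibition of all tested compounds plus one SD, cut at about 70% in these data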;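 also: 0% = DMSO in NR2E3 cells and 100% = DMSO in cells lacking NR2E3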
# VP16 counter = GAL4-VP16 reporter inhibition in NR2E3 agonist counterscreen | shares compounds with NR2E3 ag-2 | CHO-S GAL4-VP16 luciferase reporter, luminescence | AID 624379 | inhibition, % at 3.98 µM | actives 29% (n = 2,300);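 active = mean inhibition above a cutoff equal to the average over all tested compounds plus one standard deviation, cut at about 70% in these data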;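 also: luciferase from a UAS reporter driven by GAL4-VP16 transactivation; 0% = DMSO with VP16-transfected cells and 100% = DMSO with cells lacking VP16; higher means less reporter light so more repression of VP16 activity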
# Active calls of the source: *; i = inactive; nt = no result given. An excerpt weighted towards active compounds, which were near 2% of everything screened.
SMILES,Neddylation inh,PG9 binder,NR1D1 modulator,NR2E3 ag-1,NR2E3 ag-2,NR2E3 ag conf,VP16 counter
Nc1cc2c(cc1Cl)-c1ccc([N+](=O)[O-])cc1C2=NO,i,-3.0,1.5,nt,53.7,25.0,-11.4
CCC(=O)c1ccc(OCC(O)Cn2c(C)nc3ccccc32)cc1 (centres undefined),i,3.1,1.2,1.9,51.0,54.3,37.7
CCOC(=O)CC[C@H]1CC[C@]2(CCCN(C3CCCCC3)C2)O1,nt,nt,0.7,nt,nt,nt,nt
C/C(=N\Nc1nc2ccccc2s1)c1ccc(Br)s1,i,-0.9,5.7,0.7,-30.6,nt,nt
COc1ccc(CNc2ncnc3c2[nH]c2ccccc23)cc1,i,-1.5,-0.3,0.8,57.0,89.3*,72.4*
Cc1cc(C(=O)COc2cccnc2[N+](=O)[O-])c(C)n1Cc1cccs1,i,-2.0,-2.4,0.7,69.8,73.2*,57.6
C=CCN1C(=O)[C@@H](CC(=O)NCCC(C)C)[C@]2(C(=O)OC)CCCCC=C12,nt,nt,5.6,nt,nt,nt,nt
CNC(=S)/N=C/NOCc1ccc(Cl)cc1Cl,i,-3.8,1.3,-1.7,57.9,81.7*,43.7
CCOc1ccc(CN2CCC(C(=O)N3CCN(c4ccccc4F)CC3)CC2)cc1OC,i,-2.4,-8.9,2.1,-6.8,nt,nt
CC(C)(C)c1ccc(OCC(O)CN2CCc3ccccc3C2)cc1 (centres undefined),i,-0.2,8.6,2.6,85.3*,-3.3,1.7
Clc1ccc(CSc2nnc(Cn3cnc4ccccc43)o2)cc1,i,1.4,0.4,0.1,60.3,79.7*,69.1
CCc1cccc(CC)c1NC(=S)NCCc1c(C)[nH]c2ccc(C)cc12,i,-1.3,-5.0,3.5,71.4*,19.2,5.9
COc1cc(C)c(NC(=O)COc2cccc3c2OC(C)(C)C3)cc1OC,i,nt,nt,-3.8,62.3,9.7,40.6
Cc1ccc(NC(=O)Cn2c(=O)oc3cc(S(=O)(=O)N4CCC(C)CC4)ccc32)cc1C,i,2.5,-6.0,-0.5,48.3,50.3,52.6
Cc1c(C(C)C)c(=O)n(-c2ccc(S(=O)(=O)NC3CCCCC3)cc2)n1C,i,0.1,-1.4,1.8,71.7*,87.0*,68.2
CC(=O)Nc1cccc(-c2ccnc3c2CC(C)(C(=O)Nc2ccc(C(C)C)cc2)O3)c1 (centres undefined),i,-2.7,0.5,nt,-9.6,nt,nt
CCCc1ccc(Oc2c(-c3ccc(O)c(C)c3O)n[nH]c2C)cc1,i,0.7,-3.3,-2.0,15.0,nt,nt
CC(=O)c1cccc(NS(=O)(=O)c2ccc(NC(=O)N3CCCCC3)cc2)c1,i,0.7,-0.8,-0.7,67.8,28.8,32.7
CCCn1c(CN2CCN(c3cccc(Cl)c3)CC2)nc2c1c(=O)n(C)c(=O)n2C,i,-0.5,2.4,-0.9,92.6*,93.7*,85.0*
COc1ccc(OCC(O)CN2CCc3ccccc3C2)cc1 (centres undefined),i,0.4,9.6,-0.1,-8.5,nt,nt
CCN(c1ccccc1)S(=O)(=O)c1ccc(C(=O)Nc2nnc(CSC)o2)cc1,i,-2.8,-5.2,0.9,65.5,93.3*,31.8
CCOC(=O)C1=C[C@@H](C(C)(C)C)N(S(=O)(=O)c2ccc([N+](=O)[O-])cc2)[C@H]1c1ccccc1,i,-2.2,-0.2,nt,70.2*,44.8,32.2
O=C(CNc1cccc(S(=O)(=O)N2CCCC2)c1)Nc1ccc(C(F)(F)F)cc1,i,-0.7,6.5,3.5,59.5,63.9,47.2
Cc1ccc(S(=O)(=O)N2O[C@@H](c3ccccc3)C[C@H]2CON2C(C)(C)CCCC2(C)C)cc1,nt,nt,0.2,nt,nt,nt,nt
COc1ccc(OC(F)(F)F)cc1CC1(C)C(=O)Nc2c(Cl)ccc(Cl)c21 (centres undefined),i,nt,nt,nt,-6.5,nt,nt
SMILES,Neddylation inh,PG9 binder,NR1D1 modulator,NR2E3 ag-1,NR2E3 ag-2,NR2E3 ag conf,VP16 counter
COc1ccc(OC)c(-c2nn(-c3ccccc3)cc2C(=O)NCC(c2cccs2)N2CCOCC2)c1 (centres undefined),i,2.2,4.4,0.4,-0.6,nt,nt
Cc1cccc(CSc2cccc3cccnc23)c1,i,0.4,13.7,2.6,87.8*,-50.5,-103.8
Cc1ccc2[nH]ccc(=O)c2c1,i,2.3,7.6,-0.8,-17.6,nt,nt
CC(Cl)=CCn1c(NCCc2ccccc2)nc2c1c(=O)n(C)c(=O)n2C,i,2.6,-6.2,nt,48.1,91.0*,71.0*
COCCC1CCCCN1C(=O)c1cc(COc2ccc(-n3cncn3)cc2)on1 (centres undefined),i,-2.1,2.1,16.5,104.7*,94.6*,78.9*
OC[C@@H](O)[C@H](O[C@@H]1O[C@H](CO)[C@H](O)[C@H](O)[C@H]1O)[C@H](O)[C@@H](O)CO,nt,nt,-3.5,nt,nt,nt,nt
Oc1ccccc1N=Cc1ccc[nH]1,i,-2.4,-6.1,-2.5,57.7,6.8,14.7
CCOc1cccc(/C=N/NC(=S)Nc2ccccc2[N+](=O)[O-])c1O,i,-0.8,-2.8,3.2,82.7*,53.0,25.5
COCC(=O)N1[C@H](CO)[C@@H](c2ccc(-c3cccnc3)cc2)[C@H]1CN(C)S(=O)(=O)c1ccccc1[N+](=O)[O-],nt,nt,0.2,nt,nt,nt,nt
CC(=O)N1c2ccc(S(=O)(=O)N3CCC(C(=O)Nc4cccc(Cl)c4)CC3)cc2CC1C (centres undefined),i,-0.9,4.7,2.5,78.0*,74.0*,52.4
Cc1cs/c(=N/C(=S)Nc2ccccc2)n1C,i,1.5,12.7,6.8,-162.0,nt,nt
CCN1C(=O)c2cccc3c(S(=O)(=O)NCCc4c[nH]c5ccccc45)ccc1c23,i,-2.3,-0.5,-3.4,26.8,nt,nt
O=C(c1ccc(F)cc1Cl)N1CCC(Oc2cccnc2)CC1,nt,nt,-1.9,nt,nt,nt,nt
Cc1cccc(NS(=O)(=O)c2ccc(C3CCCCC3)cc2)c1,i,-0.4,2.4,2.8,70.2*,93.5*,79.1*
Cc1oc(-c2ccc3c(c2)OCCO3)cc1C(=O)NCC(=O)O,i,-0.9,-1.0,-4.0,-84.5,nt,nt
CCOC(=O)C1CCCN(S(=O)(=O)c2ccc(S(=O)(=O)N(CC)CC)cc2)C1 (centres undefined),i,0.2,-3.4,0.9,83.7*,97.1*,88.5*
O=C(CSc1nnc(-c2cccnc2)n1Cc1ccco1)Nc1cc(Cl)ccc1F,nt,nt,1.7,nt,nt,nt,nt
O=C(CSc1nnc(NC(=O)C2CC2)s1)NCc1ccc(F)cc1,i,-0.1,-0.3,0.5,7.6,nt,nt
CN(C)S(=O)(=O)N1CCC(Oc2ccc(C(=O)N3C[C@H]4CC[C@H]3C4)cc2)CC1,i,-1.2,0.2,-0.3,60.2,8.4,14.7
COc1cccc(-c2nnc3n2N=C(C(C)(C)C)CS3)c1,i,0.4,-1.7,3.2,68.8,29.5,50.8
N#Cc1c(Cl)nsc1NC(=O)c1ccccc1,i,0.6,-4.7,4.4,84.6*,99.0*,88.3*
CC1(C)c2ssc(=S)c2-c2ccccc2N1C(=O)CSC1=NCCS1,i,1.5,9.1,-0.4,1.8,nt,nt
CC(=O)N1CCN(S(=O)(=O)c2cccc(C(=O)OCc3ccc(C(C)(C)C)cc3)c2)CC1,i,-0.4,-0.5,nt,73.5*,78.0*,76.2*
